# Source: ChEMBL document CHEMBL1140069, “In vitro antifungal activity of polyfunctionalized 2-(hetero)arylquinolines prepared through imino Diels-Alder reactions” (2008)
# Columns and labels:
# Format in all cases: functional
# [1] = tested on: Aspergillus flavus; assay: Antifungal activity against Aspergillus flavus ATCC 9170 after 48 hrs by broth microdilution technique; settings: ATCC 9170, 48 h
# Method in brief: (§1)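 CLSI broth microdilution: M-27 A2 for yeasts and M-38 A for filamentous fungi. Medium is RPMI-1640 buffered to pH 7.0 with MOPS. Compound is diluted twofold from 250 to 0.98, final DMSO ≤2%. Inoculum is 1–5 × 10³ CFU/mL. Plates are incubated at 35 °C in a moist, dark chamber and read visually at 48 h. MIC100 is the lowest concentration giving total growth inhibition versus drug-free control.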
# [2] = tested on: Aspergillus niger; assay: Antifungal activity against Aspergillus niger ATCC 9029 after 48 hrs by broth microdilution technique; settings: ATCC 9029, 48 h; method in brief: as §1
# [3] = tested on: Candida albicans; assay: Antimicrobial activity against Candida albicans ATCC 10231 at 6.25 ug/ml after 24 hrs; settings: ATCC 10231, 24 h
# Method in brief: (§2)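 Growth-inhibition microplate test. Strains are grown on Sabouraud-chloramphenicol agar for 48 h at 30 °C, and inoculum is added to RPMI-1640 containing compound at a final 100–6.25, with DMSO ≤2%. Each strain has a growth control (same DMSO, no compound) and a sterility control.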
# [4] = tested on: Candida albicans; assay: Antimicrobial activity against Candida albicans C126 isolate at 6.25 ug/ml after 24 hrs; method in brief: as §2
# [5] = tested on: Candida albicans; assay: Antimicrobial activity against Candida albicans C127 isolate at 6.25 ug/ml after 24 hrs; settings: C127, 24 h; method in brief: as §2
# [6] = tested on: Candida albicans; assay: Antimicrobial activity against Candida albicans C128 isolate at 6.25 ug/ml after 24 hrs; method in brief: as §2
# [7] = tested on: Cryptococcus neoformans; assay: Antimicrobial activity against Cryptococcus neoformans IM 972724 isolate at 6.25 ug/ml after 48 hrs
# Method in brief: (§3)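 Clinical Cryptococcus isolates kept on Sabouraud-dextrose agar slopes; inoculum 1–5 × 10³ CFU/mL. Quinoline DMSO stocks were diluted in RPMI-1640 to final 100–6.25 µg/mL, with DMSO ≤2%. An equal volume of inoculum was added (200 µL per well). Run in triplicate.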
# [8] = tested on: Candida albicans; assay: Antimicrobial activity against Candida albicans C129 isolate at 6.25 ug/ml after 24 hrs; method in brief: as §2
# [9] = tested on: Candida albicans; assay: Antimicrobial activity against Candida albicans C130 isolate at 6.25 ug/ml after 24 hrs; method in brief: as §2
# [10] = tested on: Nakaseomyces glabratus; assay: Antimicrobial activity against Candida glabrata C115 isolate at 6.25 ug/ml after 24 hrs
# Method in brief: (§4)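 Percent growth inhibition in 96-well microplates. Compound stocks in DMSO (≤2%) were diluted in RPMI-1640 to final 100–6.25 µg/mL, and 100 µL inoculum was added (final 200 µL). Controls were a growth well (inoculum with matching DMSO, no compound) and a sterility well (no inoculum). Inhibition was calculated against growth and sterility wells.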
# [11] = tested on: Candida tropicalis; assay: Antimicrobial activity against Candida tropicalis C131 isolate at 6.25 ug/ml after 24 hrs; method in brief: as §4
# [12] = tested on: Candida parapsilosis; assay: Antimicrobial activity against Candida parapsilosis C124 isolate at 6.25 ug/ml after 24 hrs; settings: Lodderomyces parapsilosis; method in brief: as §4
# [13] = tested on: Pichia kudriavzevii; assay: Antimicrobial activity against Candida krusei C117 isolate at 6.25 ug/ml after 24 hrs; method in brief: as §4
# [14] = tested on: Cryptococcus neoformans; assay: Antimicrobial activity against Cryptococcus neoformans IM 042074 isolate at 6.25 ug/ml after 48 hrs; method in brief: as §4
# [15] = tested on: Cryptococcus neoformans; assay: Antimicrobial activity against Cryptococcus neoformans IM 983036 isolate at 6.25 ug/ml after 48 hrs; method in brief: as §3
# [16] = tested on: Cryptococcus neoformans; assay: Antimicrobial activity against Cryptococcus neoformans IM 00319 isolate at 6.25 ug/ml after 48 hrs; method in brief: as §4
# [17] = tested on: Cryptococcus neoformans; assay: Antimicrobial activity against Cryptococcus neoformans IM 972751 isolate at 6.25 ug/ml after 48 hrs; method in brief: as §3
# [18] = tested on: Cryptococcus neoformans; assay: Antimicrobial activity against Cryptococcus neoformans IM 031631 isolate at 6.25 ug/ml after 48 hrs; method in brief: as §4
# [19] = tested on: Cryptococcus neoformans; assay: Antimicrobial activity against Cryptococcus neoformans IM 031706 isolate at 6.25 ug/ml after 48 hrs; method in brief: as §4
# [20] = tested on: Cryptococcus neoformans; assay: Antimicrobial activity against Cryptococcus neoformans IM 961951 isolate at 6.25 ug/ml after 48 hrs; method in brief: as §3
# [21] = tested on: Cryptococcus neoformans; assay: Antimicrobial activity against Cryptococcus neoformans ATCC 32264 at 6.25 ug/ml after 48 hrs; settings: ATCC 32264, 48 h; method in brief: as §4
# [22] = tested on: Cryptococcus neoformans; assay: Antimicrobial activity against Cryptococcus neoformans IM 983040 isolate at 6.25 ug/ml after 48 hrs; method in brief: as §3
# [23] = tested on: Cryptococcus neoformans; assay: Antimicrobial activity against Cryptococcus neoformans IM 052470 isolate at 6.25 ug/ml after 48 hrs; method in brief: as §4
# [24] = tested on: Candida albicans; assay: Antifungal activity against Candida albicans ATCC 10231 after 48 hrs by broth microdilution technique; settings: ATCC 10231, 48 h; method in brief: as §1
# [25] = tested on: Saccharomyces cerevisiae; assay: Antifungal activity against Saccharomyces cerevisiae ATCC 9763 after 48 hrs by broth microdilution technique; settings: ATCC 9763, 48 h; method in brief: as §1
# [26] = tested on: Cryptococcus neoformans; assay: Antifungal activity against Cryptococcus neoformans ATCC 32264 after 48 hrs by broth microdilution technique; settings: ATCC 32264, 48 h; method in brief: as §1
# [27] = tested on: Aspergillus fumigatus; assay: Antifungal activity against Aspergillus fumigatus ATTC 26934 after 48 hrs by broth microdilution technique; method in brief: as §1
# [28] = tested on: Nannizzia gypsea; assay: Antifungal activity against Microsporum gypseum C115 after 48 hrs by broth microdilution technique; method in brief: as §1
# [29] = tested on: Trichophyton rubrum; assay: Antifungal activity against Trichophyton rubrum C110 after 48 hrs by broth microdilution technique; method in brief: as §1
# [30] = tested on: Trichophyton mentagrophytes; assay: Antifungal activity against Trichophyton mentagrophytes ATCC 9972 after 48 hrs by broth microdilution technique; settings: ATCC 9972, 48 h; method in brief: as §1
# [31] = tested on: Trichophyton rubrum; assay: Antifungal activity against Trichophyton rubrum C133 isolate; settings: read-out: MIC100
# [32] = tested on: Trichophyton rubrum; assay: Antifungal activity against Trichophyton rubrum C135 isolate; settings: read-out: MIC100
# [33] = tested on: Trichophyton rubrum; assay: Antifungal activity against Trichophyton rubrum C136 isolate; settings: read-out: MIC100
# [34] = tested on: Trichophyton rubrum; assay: Antifungal activity against Trichophyton rubrum C137 isolate; settings: read-out: MIC100
# [35] = tested on: Trichophyton mentagrophytes; assay: Antifungal activity against Trichophyton mentagrophytes C131 isolate; settings: read-out: MIC100
# [36] = tested on: Trichophyton mentagrophytes; assay: Antifungal activity against Trichophyton mentagrophytes C132 isolate; settings: read-out: MIC100
# [37] = tested on: Trichophyton mentagrophytes; assay: Antifungal activity against Trichophyton mentagrophytes C364 isolate; settings: read-out: MIC100
# [38] = tested on: Trichophyton mentagrophytes; assay: Antifungal activity against Trichophyton mentagrophytes C539 isolate; settings: read-out: MIC100
# [39] = tested on: Trichophyton mentagrophytes; assay: Antifungal activity against Trichophyton mentagrophytes C943 isolate; settings: read-out: MIC100
Structure (SMILES),MIC [1],MIC [2],inhibition at 6.25 µg/mL [3],MIC [24],MIC [25],MIC [26],MIC [27],MIC [28],MIC ([29]; read-out: MIC),MIC ([29]; read-out: MIC100),MIC [30],MIC [31],MIC [32],MIC [33],MIC [34],MIC [35],MIC [36],MIC [37],MIC [38],MIC [39],also measured
C[C@@H]1[C@H](O)[C@@H](C)/C=C/C=C/C=C/C=C/C=C/C=C/C=C/[C@H](O[C@@H]2O[C@H](C)[C@@H](O)[C@H](N)[C@@H]2O)C[C@@H]2O[C@](O)(C[C@@H](O)C[C@@H](O)[C@H](O)CC[C@@H](O)C[C@@H](O)CC(=O)O[C@H]1C)C[C@H](O)[C@H]2C(=O)O [AMPHOTERICIN B],0.5 µg/mL,0.5 µg/mL,100%,1 µg/mL,0.5 µg/mL,0.25 µg/mL,0.5 µg/mL,–,–,–,–,–,–,–,–,–,–,–,–,–,inhibition at 6.25 µg/mL [4]: 100%; inhibition at 6.25 µg/mL [5]: 100%; inhibition at 6.25 µg/mL [6]: 100%; inhibition at 6.25 µg/mL [7]: 100%; inhibition at 6.25 µg/mL [8]: 100%; inhibition at 6.25 µg/mL [9]: 100%; inhibition at 6.25 µg/mL [10]: 100%; inhibition at 6.25 µg/mL [11]: 100%; inhibition at 6.25 µg/mL [12]: 100%; inhibition at 6.25 µg/mL [13]: 100%; inhibition at 6.25 µg/mL [14]: 100%; inhibition at 6.25 µg/mL [15]: 100%; inhibition at 6.25 µg/mL [16]: 100%; inhibition at 6.25 µg/mL [17]: 100%; inhibition at 6.25 µg/mL [18]: 100%; inhibition at 6.25 µg/mL [19]: 100%; inhibition at 6.25 µg/mL [20]: 100%; inhibition at 6.25 µg/mL [21]: 100%; inhibition at 6.25 µg/mL [22]: 100%; inhibition at 6.25 µg/mL [23]: 100%
Cc1cc(-c2ccncc2)nc2c(C(C)C)cccc12,> 250 µg/mL,> 250 µg/mL,–,> 250 µg/mL,> 250 µg/mL,> 250 µg/mL,> 250 µg/mL,12.5 µg/mL,12.5 µg/mL,7.8 µg/mL,12.5 µg/mL,15.6 µg/mL,7.8 µg/mL,7.8 µg/mL,7.8 µg/mL,15.6 µg/mL,7.8 µg/mL,7.8 µg/mL,7.8 µg/mL,7.8 µg/mL,–
Cc1cc(-c2ccncc2)nc2c(C)cccc12,> 250 µg/mL,> 250 µg/mL,–,> 250 µg/mL,> 250 µg/mL,> 250 µg/mL,> 250 µg/mL,12.5 µg/mL,12.5 µg/mL,7.8 µg/mL,12.5 µg/mL,15.6 µg/mL,7.8 µg/mL,7.8 µg/mL,7.8 µg/mL,31.2 µg/mL,7.8 µg/mL,7.8 µg/mL,7.8 µg/mL,7.8 µg/mL,–
CC(=O)N1CCN(c2ccc(OCC3COC(Cn4ccnc4)(c4ccc(Cl)cc4Cl)O3)cc2)CC1 (configuration not stated) [KETOCONAZOLE],0.5 µg/mL,0.25 µg/mL,100%,0.5 µg/mL,0.5 µg/mL,0.25 µg/mL,0.125 µg/mL,0.05 µg/mL,0.025 µg/mL,–,0.025 µg/mL,–,–,–,–,–,–,–,–,–,inhibition at 6.25 µg/mL [4]: 100%; inhibition at 6.25 µg/mL [5]: 100%; inhibition at 6.25 µg/mL [6]: 100%; inhibition at 6.25 µg/mL [7]: 100%; inhibition at 6.25 µg/mL [8]: 100%; inhibition at 6.25 µg/mL [9]: 100%; inhibition at 6.25 µg/mL [10]: 100%; inhibition at 6.25 µg/mL [11]: 100%; inhibition at 6.25 µg/mL [12]: 100%; inhibition at 6.25 µg/mL [13]: 100%; inhibition at 6.25 µg/mL [14]: 100%; inhibition at 6.25 µg/mL [15]: 100%; inhibition at 6.25 µg/mL [16]: 100%; inhibition at 6.25 µg/mL [17]: 100%; inhibition at 6.25 µg/mL [18]: 100%; inhibition at 6.25 µg/mL [19]: 100%; inhibition at 6.25 µg/mL [20]: 100%; inhibition at 6.25 µg/mL [21]: 100%; inhibition at 6.25 µg/mL [22]: 100%; inhibition at 6.25 µg/mL [23]: 100%
CN(C/C=C/C#CC(C)(C)C)Cc1cccc2ccccc12 [TERBINAFINE],–,–,–,–,–,–,–,0.04 µg/mL,–,0.01 µg/mL,0.04 µg/mL,0.006 µg/mL,0.006 µg/mL,0.006 µg/mL,0.012 µg/mL,0.006 µg/mL,0.006 µg/mL,0.006 µg/mL,0.006 µg/mL,0.006 µg/mL,–
